Tests used:
[1] = Growth inhibition of human UACC62 cells; type: functional; conditions: UACC-62
[2] = Growth inhibition of human HCC2998 cells; type: functional; conditions: HCC 2998
A498 = assay: Growth inhibition of human A498 cells; type: functional
HOP-62 = assay: Growth inhibition of human HOP62 cells; type: functional
[3] = Growth inhibition of human EKVX cells; type: functional
HL-60(TB) = assay: Growth inhibition of human HL-60(TB) cells; type: functional
PC-3 = assay: Growth inhibition of human PC3 cells; type: functional
[4] = Growth inhibition of human SF539 cells; type: functional; conditions: SF-539
M14 = assay: Growth inhibition of human M14 cells; type: functional
SF-268 = assay: Growth inhibition of human SF268 cells; type: functional
T47D = assay: Growth inhibition of human T47D cells; type: functional
A549 = assay: Growth inhibition of human A549/ATCC cells; type: functional
[5] = Growth inhibition of human HCT15 cells; type: functional; conditions: HCT-15
HCT-116 = assay: Growth inhibition of human HCT116 cells; type: functional
SNB-19 = assay: Growth inhibition of human SNB19 cells; type: functional
[6] = Growth inhibition of human LOXIMVI cells; type: functional; conditions: LOX IMVI
[7] = Growth inhibition of human SF295 cells; type: functional; conditions: SF-295
[8] = Growth inhibition of human RXF393 cells; type: functional; conditions: RXF 393
MCF7 = assay: Growth inhibition of human MCF7 cells; type: functional
Malme-3M = assay: Growth inhibition of human MALME-3M cells; type: functional
SK-OV-3 = assay: Growth inhibition of human SKOV3 cells; type: functional
NCI-H23 = assay: Growth inhibition of human NCI-H23 cells; type: functional
ACHN = assay: Growth inhibition of human ACHN cells; type: functional
IGROV-1 = assay: Growth inhibition of human IGROV1 cells; type: functional
786-0 = assay: Growth inhibition of human 786-0 cells; type: functional
SK-MEL-28 = assay: Growth inhibition of human SK-MEL-28 cells; type: functional
KM12 = assay: Growth inhibition of human KM12 cells; type: functional
[9] = Growth inhibition of human OVCAR5 cells; type: functional; conditions: OVCAR-5
MDA-MB-231 = assay: Growth inhibition of human MDA-MB-231 cells; type: functional
U-251 = assay: Growth inhibition of human U251 cells; type: functional
[10] = Growth inhibition of human HOP92 cells; type: functional; conditions: HOP-92
TK-10 = assay: Growth inhibition of human TK10 cells; type: functional
SK-MEL-5 = assay: Growth inhibition of human SK-MEL-5 cells; type: functional
MDA-MB-435 = assay: Growth inhibition of human MDA-MB-435 cells; type: functional
NCI-H322M = assay: Growth inhibition of human NCI-H322M cells; type: functional
[11] = Growth inhibition of human OVCAR8 cells; type: functional; conditions: OVCAR-8
DU-145 = assay: Growth inhibition of human DU145 cells; type: functional
[12] = Growth inhibition of human OVCAR4 cells; type: functional; conditions: OVCAR-4
[13] = Growth inhibition of human UO31 cells; type: functional; conditions: UO-31
NCI-H460 = assay: Growth inhibition of human NCI-H460 cells; type: functional
[14] = Growth inhibition of human NCI-ADR-RES cells; type: functional
COLO 205 = assay: Growth inhibition of human COLO205 cells; type: functional
SN12C = assay: Growth inhibition of human SN12C cells; type: functional
[15] = Growth inhibition of human MOLT4 cells; type: functional; conditions: MOLT-4
RPMI-8226 = assay: Growth inhibition of human RPMI8226 cells; type: functional
K562 = assay: Growth inhibition of human K562 cells; type: functional
[16] = Growth inhibition of human Hs 578T cells; type: functional
SW-620 = assay: Growth inhibition of human SW620 cells; type: functional
CCRF-CEM = assay: Growth inhibition of human CCRF-CEM cells; type: functional
NCI-H226 = assay: Growth inhibition of human NCI-H226 cells; type: functional
SNB-75 = assay: Growth inhibition of human SNB75 cells; type: functional
HT-29 = assay: Growth inhibition of human HT-29 cells; type: functional
[17] = Growth inhibition of human BT549 cells; type: functional; conditions: BT-549
NCI-H522 = assay: Growth inhibition of human NCI-H522 cells; type: functional
MDA-MB-468 = assay: Growth inhibition of human MDA-MB-468 cells; type: functional
[18] = Growth inhibition of human UACC257 cells; type: functional; conditions: UACC-257
CAKI-1 = assay: Growth inhibition of human CAKI-1 cells; type: functional
[19] = Growth inhibition of human OVCAR3 cells; type: functional; conditions: OVCAR-3
SK-MEL-2 = assay: Growth inhibition of human SK-MEL-2 cells; type: functional
SR = assay: Growth inhibition of human SR cells; type: functional
Chymotrypsinogen A = Chymotrypsinogen A (Bos taurus, UniProt P00766); assay: Inhibition of bovine pancreatic alpha-chymotrypsin using Suc-Leu-Leu-Val-Tyr-AMC as substrate by fluorescence assay; conditions: read-out: Ki
Outline: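 Enzyme incubated at 20 °C in 50 mM Tris pH 8.0, 100 mM NaCl, 5 mM EDTA, 7.5% DMSO with varied inhibitor concentrations. Substrate hydrolysis followed for 10 min. Ki from progress curves; mean of three determinations.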

CC(C)C[C@H](NC(=O)[C@H](Cc1ccccc1)NC(=O)c1cnccn1)B(O)O [BORTEZOMIB]
GI50 [1]: 0.91 nM | GI50 [2]: 0.6 nM | GI50 (A498): 0.48 nM | GI50 (HOP-62): 4.47 nM | GI50 [3]: 3.02 nM | GI50 (HL-60(TB)): 1.9 nM | GI50 (PC-3): 2.63 nM | GI50 [4]: 0.59 nM | GI50 (M14): 0.93 nM | GI50 (SF-268): 1.17 nM | GI50 (T47D): 0.6 nM | GI50 (A549): 3.09 nM | GI50 [5]: 1.51 nM | GI50 (HCT-116): 0.6 nM | GI50 (SNB-19): 2.04 nM | GI50 [6]: 0.78 nM | GI50 [7]: 1.7 nM | GI50 [8]: 0.71 nM | GI50 (MCF7): 0.55 nM | GI50 (Malme-3M): 0.45 nM | GI50 (SK-OV-3): 13.8 nM | GI50 (NCI-H23): 1 nM | GI50 (ACHN): 0.79 nM | GI50 (IGROV-1): 2.24 nM | GI50 (786-0): 1.44 nM | GI50 (SK-MEL-28): 0.46 nM | GI50 (KM12): 1.7 nM | GI50 [9]: 1.55 nM | GI50 (MDA-MB-231): 1.26 nM | GI50 (U-251): 1.55 nM | GI50 [10]: 1 nM | GI50 (TK-10): 1 nM | GI50 (SK-MEL-5): 0.68 nM | GI50 (MDA-MB-435): 0.44 nM | GI50 (NCI-H322M): 17.8 nM | GI50 [11]: 2.63 nM | GI50 (DU-145): 1.7 nM | GI50 [12]: 1.95 nM | GI50 [13]: 1.05 nM | GI50 (NCI-H460): 4.47 nM | GI50 [14]: 12.3 nM | GI50 (COLO 205): 1.23 nM | GI50 (SN12C): 1.1 nM | GI50 [15]: 0.51 nM | GI50 (RPMI-8226): 0.23 nM | GI50 (K562): 1.17 nM | GI50 [16]: 1.02 nM | GI50 (SW-620): 0.55 nM | GI50 (CCRF-CEM): 0.35 nM | GI50 (NCI-H226): 0.46 nM | GI50 (SNB-75): 2.04 nM | GI50 (HT-29): 0.95 nM | GI50 [17]: 0.55 nM | GI50 (NCI-H522): 1.44 nM | GI50 (MDA-MB-468): 1.48 nM | GI50 [18]: 0.59 nM | GI50 (CAKI-1): 0.66 nM | GI50 [19]: 0.54 nM | GI50 (SK-MEL-2): 1.07 nM | GI50 (SR): 0.85 nM | Ki (Chymotrypsinogen A): 2400 nM

Source: ChEMBL document CHEMBL3286129, “Optimization of peptidomimetic boronates bearing a P3 bicyclic scaffold as proteasome inhibitors” (Eur J Med Chem, 2014)
